Experimental data taken from ChEMBL document CHEMBL3352313 (J Med Chem, 2014).

Key:
[1] = target: T1, Muscarinic acetylcholine receptor M5 (Homo sapiens) (UniProt P08912); experiment: Positive allosteric modulator activity at human muscarinic acetylcholine receptor subtype 5 expressed in CHO cells by calcium mobilization assay relative to acetylcholine; assay type: functional, cell-based
T1 sequence (whole entry): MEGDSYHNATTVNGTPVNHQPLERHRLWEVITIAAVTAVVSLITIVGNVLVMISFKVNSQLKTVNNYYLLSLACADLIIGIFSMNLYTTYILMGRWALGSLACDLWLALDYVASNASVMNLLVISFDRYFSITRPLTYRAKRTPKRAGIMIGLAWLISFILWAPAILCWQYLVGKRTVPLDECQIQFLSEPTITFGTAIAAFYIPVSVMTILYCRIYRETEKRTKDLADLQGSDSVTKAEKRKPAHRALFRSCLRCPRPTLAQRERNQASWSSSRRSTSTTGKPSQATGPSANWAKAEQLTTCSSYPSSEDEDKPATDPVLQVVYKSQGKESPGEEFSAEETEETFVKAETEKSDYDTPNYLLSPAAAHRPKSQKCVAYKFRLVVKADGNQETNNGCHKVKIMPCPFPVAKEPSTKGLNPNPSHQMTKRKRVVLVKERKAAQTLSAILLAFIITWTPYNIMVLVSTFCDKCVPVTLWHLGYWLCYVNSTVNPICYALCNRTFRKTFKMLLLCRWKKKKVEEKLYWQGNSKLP

[2] = Intrinsic clearance in rat liver microsomes; assay type: ADME; conditions: read-out: CLH
In short: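 Microsomal intrinsic clearance, used in the well-stirred model of organ clearance, not corrected for plasma fraction unbound, to predict hepatic clearance.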

[3] = target: T2, Muscarinic acetylcholine receptor M5 (Homo sapiens, UniProt P08912); experiment: Positive allosteric modulator activity at human muscarinic acetylcholine receptor subtype 5 expressed in CHO cells by calcium mobilization assay; assay type: functional, cell-based
T2 sequence (P08912 whole entry): T1 sequence (whole entry)

[4] = target: T1, Muscarinic acetylcholine receptor M5 (Homo sapiens); experiment: Positive allosteric modulator activity at human muscarinic acetylcholine receptor subtype 5 expressed in CHO cells assessed as fold shift in acetylcholine-induced response at 10 uM by calcium mobilization assay; assay type: functional, cell-based
In short: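 In hM5 CHO cells by calcium mobilization, PAM at a fixed 10 μM or vehicle is added before an ACh concentration-response curve. Fold shift is the ratio of ACh potency without PAM to potency with PAM.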

[5] = target: T1, Muscarinic acetylcholine receptor M5 (Homo sapiens); experiment: Displacement of [3H]NMS from human muscarinic acetylcholine receptor subtype 5 expressed in CHO cell membranes assessed as radioligand binding level by scintillation counting method

SMILES	%max [1] [%]	EC50 ([3]; read-out: EC50) [nM]	other results
O=C(C1CCN(S(=O)(=O)c2ccc3[nH]ncc3c2)CC1)N(Cc1ccccc1C(F)(F)F)CC1CC1	102	120	CLint scaled [2]: > 500 mL/min/kg
C=CCN(Cc1ccccc1C(F)(F)F)C(=O)C1CCN(S(=O)(=O)c2ccc3[nH]ncc3c2)CC1	79	1800	–
CCN(Cc1cccc(C)c1)C(=O)C1CCN(S(=O)(=O)c2ccc3cn[nH]c3c2)CC1	78	870	–
CCN(Cc1ccccc1)C(=O)C1CCN(S(=O)(=O)c2ccc3cn[nH]c3c2)CC1	86	1700	fold change (FC) [4]: 4.8
CCN(Cc1ccccc1Cl)C(=O)C1CCN(S(=O)(=O)c2ccc3[nH]ncc3c2)CC1	78	350	–
CCN(Cc1cccc(C(F)(F)F)c1)C(=O)C1CCN(S(=O)(=O)c2ccc3cn[nH]c3c2)CC1	59	5600	–
CCN(C(=O)C1CCN(S(=O)(=O)c2ccc3c(c2)CCO3)CC1)[C@H](C)c1ccccc1	88	1110	–
CCN(Cc1ccccc1)C(=O)C1CCN(S(=O)(=O)c2ccc3occc3c2)CC1	80	2400	–
CCN(Cc1ccccc1C)C(=O)C1CCN(S(=O)(=O)c2ccc3cn[nH]c3c2)CC1	103	870	–
O=C(C1CCN(S(=O)(=O)c2ccc3[nH]ncc3c2)CC1)N(Cc1ccccc1C(F)(F)F)CC1CCC1	103	130	CLint scaled [2]: > 500 mL/min/kg
CCN(Cc1cccc(OC)c1)C(=O)C1CCN(S(=O)(=O)c2ccc3cn[nH]c3c2)CC1	85	2600	–
CCN(C(=O)C1CCN(S(=O)(=O)c2ccc(OC)cc2)CC1)[C@@H](C)c1ccccc1	–	–	EC50 ([3]; cho): Not Active
CCN(Cc1ccccc1)C(=O)C1CCN(S(=O)(=O)c2ccccn2)CC1	–	> 10000	–
CCCN(Cc1ccccc1C(F)(F)F)C(=O)C1CCN(S(=O)(=O)c2ccc3[nH]ncc3c2)CC1	94	160	–
CCN(Cc1ccccc1)C(=O)C1CCN(S(=O)(=O)c2ccc(C)s2)CC1	64	> 10000	–
CCN(Cc1ccccc1)C(=O)C1CCN(S(=O)(=O)c2ccc(C(F)(F)F)nc2)CC1	–	> 10000	–
CCN(C(=O)C1CCN(S(=O)(=O)c2ccc3cn[nH]c3c2)CC1)[C@H](C)c1ccccc1	87	760	–
CCN(Cc1ccccc1)C(=O)C1CCN(S(=O)(=O)c2ccccc2)CC1	69	6200	–
CC(C)N(Cc1ccccc1C(F)(F)F)C(=O)C1CCN(S(=O)(=O)c2ccc3[nH]ncc3c2)CC1	54	> 10000	–
CN1[C@@H]2CC[C@H]1C[C@@H](OC(=O)C(CO)c1ccccc1)C2 (stereo partly specified)	–	–	%max [5]: 1.8%
CCN(Cc1ccccc1)C(=O)C1CCN(S(=O)(=O)c2cccnc2)CC1	–	> 10000	–
CCN(Cc1ccccc1F)C(=O)C1CCN(S(=O)(=O)c2ccc3cn[nH]c3c2)CC1	84	2100	–
CCN(Cc1ccccc1)C(=O)C1CCN(S(=O)(=O)c2ccc(OC)c(OC)c2)CC1	57	> 10000	–
CCN(Cc1cccc(Cl)c1)C(=O)C1CCN(S(=O)(=O)c2ccc3cn[nH]c3c2)CC1	77	1600	–
CCN(Cc1ccccc1)C(=O)C1CCN(S(=O)(=O)c2cccc3nsnc23)CC1	–	> 10000	–
CCN(Cc1ccc(C(F)(F)F)cc1)C(=O)C1CCN(S(=O)(=O)c2ccc3cn[nH]c3c2)CC1	–	–	EC50 ([3]; cho): Not Active
CCN(Cc1ccccc1)C(=O)C1CCN(S(=O)(=O)c2ccc3c(c2)OCCO3)CC1	–	–	fold change (FC) [4]: 2.3

SMILES	%max [1] [%]	EC50 ([3]; read-out: EC50) [nM]	other results
CCN(Cc1ccccc1)C(=O)C1CCN(S(=O)(=O)c2cccc3c2OCCO3)CC1	53	> 10000	–
O=C(C1CCN(S(=O)(=O)c2ccc3[nH]ncc3c2)CC1)N(Cc1ccccc1C(F)(F)F)C1CC1	–	–	EC50 ([3]; cho): Not Active
O=C(C1CCN(S(=O)(=O)c2ccc3[nH]ncc3c2)CC1)N(CCF)Cc1ccccc1C(F)(F)F	95	1300	–
CCN(Cc1cccc(F)c1)C(=O)C1CCN(S(=O)(=O)c2ccc3cn[nH]c3c2)CC1	89	1500	–
CCN(Cc1ccccc1)C(=O)C1CCN(S(=O)(=O)c2c(C)noc2C)CC1	–	> 10000	–
CCN(Cc1ccccc1C(F)(F)F)C(=O)C1CCN(S(=O)(=O)c2ccc3cn[nH]c3c2)CC1	92	480	fold change (FC) [4]: 7
CCN(C(=O)C1CCN(S(=O)(=O)c2ccc3c(c2)CCC3)CC1)[C@H](C)c1ccccc1	97	730	–
CCN(Cc1ccccc1)C(=O)C1CCN(S(=O)(=O)c2cccc(OC)c2)CC1	77	3100	–
O=C(C1CCN(S(=O)(=O)c2ccc3[nH]ncc3c2)CC1)N(Cc1ccccc1C(F)(F)F)C1CCC1	84	1800	–
CCN(Cc1ccccc1)C(=O)C1CCN(S(=O)(=O)c2c[nH]cn2)CC1	–	> 10000	–
CCN(Cc1ccccc1)C(=O)C1CCN(S(=O)(=O)c2ccc3nsnc3c2)CC1	81	3000	–
CCN(Cc1ccccc1)C(=O)C1CCN(S(=O)(=O)c2ccc3cccnc3c2)CC1	66	> 10000	–
CCN(C(=O)C1CCN(S(=O)(=O)c2ccc(OC)cc2)CC1)[C@H](C)c1ccccc1	90	970	fold change (FC) [4]: 7
CCN(C(=O)C1CCN(S(=O)(=O)c2ccc3[nH]ncc3c2)CC1)[C@H](C)c1ccccc1	86	740	fold change (FC) [4]: 12
CCN(Cc1ccccc1)C(=O)C1CCN(S(=O)(=O)c2ccccc2OC)CC1	–	> 10000	–
CCN(Cc1ccccc1)C(=O)C1CCN(S(=O)(=O)c2ccc3c(c2)OCO3)CC1	93	7400	–
CC(C)(C)CN(Cc1ccccc1C(F)(F)F)C(=O)C1CCN(S(=O)(=O)c2ccc3[nH]ncc3c2)CC1	104	120	CLint scaled [2]: > 500 mL/min/kg
CCN(Cc1ccccc1Cl)C(=O)C1CCN(S(=O)(=O)c2ccc3cn[nH]c3c2)CC1	93	640	–
CCN(Cc1ccccc1)C(=O)C1CCN(S(=O)(=O)c2ccncc2)CC1	–	> 10000	–
CCC(C)N(Cc1ccccc1C(F)(F)F)C(=O)C1CCN(S(=O)(=O)c2ccc3[nH]ncc3c2)CC1 (stereo unspecified)	100	150	–
O=C(C1CCN(S(=O)(=O)c2ccc3[nH]ncc3c2)CC1)N(CCO)Cc1ccccc1C(F)(F)F	60	> 10000	–
CCN(Cc1ccccc1)C(=O)C1CCN(S(=O)(=O)c2ccc3[nH]ncc3c2)CC1	86	1600	fold change (FC) [4]: 5.4
CCN(Cc1ccccc1)C(=O)C1CCN(S(=O)(=O)c2ccc(OC)cc2)CC1	84	3300	–
CCN(C(=O)C1CCN(S(=O)(=O)c2ccc3occc3c2)CC1)[C@H](C)c1ccccc1	80	930	–
CCN(Cc1ccccc1OC)C(=O)C1CCN(S(=O)(=O)c2ccc3cn[nH]c3c2)CC1	92	750	–
CCN(Cc1ccc(F)cc1)C(=O)C1CCN(S(=O)(=O)c2ccc3cn[nH]c3c2)CC1	55	> 10000	–
